Bioassay records as filed in PubChem.
Hits are enriched below; roughly 8.9% of the tested compounds scored in any of these assays.
b-catenin transl: alters nuclear translocation of beta-catenin in HeLa cells; immunofluorescence imaging; nuclear translocation activity, % at 5 µM; 190,000 compounds, 0.3% hits; AID 1665;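 active = nuclear translocation activity above 50% at 5 µM, with a well cell count of 50 or more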;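 also: per-cell ratio of nuclear to cytoplasmic median beta-catenin stain intensity; plate controls were DMSO negative control for no effect and GSK-3 inhibitor IX positive control for full effect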
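Signal – beta-catenin immunofluorescence imaging with DAPI · Test system – human HeLa cell line · Dosing – 5 µM primary single dose, 0.1% DMSO, 0.02–20 µM confirmation series · Measure – % activation, nuclear-to-cytoplasmic median beta-catenin signal ratio per cell · Incubation – 24 h compound exposure at 37°C, 5% CO2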
HSV augment: HSV replication enhancement. 220,000 compounds, 0.005% hits. maximum fold increase. HSV replication augmentation in cells, fold increase; in the data active = maximum fold increase above about 1.5; tested in PC3 cells
Dynein transport: blocks dynein driven cargo transport along microtubules. 3617.4 mouse cells, GR-EGFP nuclear translocation imaging; test concentration mostly 20 µM; stimulated with dexamethasone, 1 µM; stronger effect = lower value. z-score, hits read low. 220,000 compounds, 0.47% hits. AID 1381;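 active = plate z-score of nuclear minus cytoplasmic receptor signal below a set negative limit, without overly bright fluorescence or cell loss, cut at about -3.5 in these data, passing the limit was not always enough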;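 also: z-score of nuclear minus cytoplasmic ring GR-EGFP intensity difference per well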
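Buffer or medium: tet-free medium with charcoal-stripped serum / Also added: dexamethasone agonist, 1.0 µM final, for 30 min / Timing: induction 48 h, compound 1 h, agonist 30 min / Measured by: high-content fluorescence imaging after fixation / Read-out: nuclear-to-cytoplasmic GR-EGFP distribution per well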
Lmaj promast: reduces viability of Leishmania major promastigotes; resazurin fluorescence viability; inhibition, % at 10 µM; 200,000 compounds, 9% hits; AID 1063; in the data active = inhibition above about 50%;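 also: promastigotes grown with compound for 44 hours at 28 °C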
MT stabilizer: stabilizes microtubules in HeLa cells | HeLa tubulin immunostaining HCS, 24 h; share of cells brighter than vehicle mean+2SD | % tubulin-high responders, % at 10 µM | 200,000 compounds, 0.83% hits | AID 2205;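 active = plate Z-score above 3 for both tubulin-high and condensed-nucleus cell shares, with cell loss under 80%, at 10 µM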;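 also: anti alpha tubulin signal scored within the nucleus-defined area of each cell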
Active calls of the source: *; i = inactive; . = not tested or not shown.

SMILES	b-catenin transl	HSV augment	Dynein transport	Lmaj promast	MT stabilizer
NS(=O)(=O)c1ccc(NC(=S)NCc2ccc3c(c2)OCO3)cc1	-1.3	i	-0.787	0.8	2.0
CC(=O)OCCNc1cc(Sc2nc3ccccc3[nH]2)c2nonc2c1[N+](=O)[O-]	1.4	i	-2.18	4.6	6.6
CCOc1ccc(/C=N/OCC(=O)Nc2cc(C)on2)cc1	.	i	0.323	59.7*	2.5
CN(C)S(=O)(=O)c1cc(NC(=O)c2cc(=O)[nH]c3ccccc23)ccc1Cl	-0.8	i	0.0909	1.4	3.0
COC(=O)Nc1ccc(S(=O)(=O)N2CCC(Cc3ccccc3)CC2)cc1	-3.1	i	-0.461	-0.8	24.5
COc1ccccc1-n1cnnc1SCC(=O)N1CC(=O)Nc2ccccc21	1.9	i	0.215	-2.1	1.1
CC(=O)c1ccc(Nc2cc(C)nc3c(C)cccc23)cc1	67.3*	i	1.09	27.5	18.4*
CCC(C)NCCOc1cc(C)cc(C)c1C (stereo unspecified)	-0.2	i	1.42	21.6	7.1
Cc1ccc(NC(=O)COC(=O)c2ccc([N+](=O)[O-])o2)cc1S(=O)(=O)N1CCCCC1	1.2	i	-0.725	-5.2	2.9
CCOC(=O)C1=NN(C(=O)COc2ccccc2)C(O)(c2ccc(Br)cc2)C1 (stereo unspecified)	-0.6	i	0.147	-3.6	4.2
Cc1ccc(-n2c(SCC(=O)N/N=C/c3ccccc3C(=O)O)nnc2-c2ccccc2)cc1	-0.2	i	-0.29	.	.
CCOCC(=O)Nc1nnc(C2CCCCC2)s1	2.8	i	1.69	2.6	5.3
O=C1CC(C(=O)N2CCN(c3ccc(F)cc3)CC2)CN1CCc1ccccc1 (stereo unspecified)	1.4	i	-0.837	-6.0	4.4
COc1ccc(CN(C(C)=O)c2cccc(C)c2C)cc1	10.3	i	0.511	0.8	43.0*
O=Cc1ccccc1OCCOc1ccccc1C=O	.	i	1.16	71.8*	3.7
O=C(CSc1nc2ccccc2c(=O)n1-c1ccc(F)cc1)Nc1ccc2c(c1)CCC2	3.1	i	-0.0337	80.6*	1.9
CCOC(=O)C1=C(N)n2c(s/c(=C\c3ccncc3)c2=O)=C(C(=O)OCC)C1c1ccncc1 (stereo unspecified)	1.7	i	-0.691	51.5*	2.2
O=S(=O)(c1ccc(Cl)cc1)N1CCN(C2CCN(Cc3ccccc3)CC2)CC1	.	i	0.0903	98.9*	1.6
O=[N+]([O-])c1nn(-c2ccc(Cl)cc2)n(O)c1=NCc1ccncc1	0.4	i	-1.04	75.0*	4.6
Cc1cc(Cl)ccc1OCCCC(=O)NCCCn1ccnc1	0.5	i	0.717	4.0	4.7
CN(C)CCNC(=S)Nc1ccc(Cl)cc1	-1.2	i	-0.497	-5.4	4.2
O=c1c2ccccc2nc(SCc2nnc(-c3ccccc3Br)o2)n1-c1ccccc1	-1.1	i	-1.16	23.1	4.9
CCSc1ccccc1C(=O)N1CCN(c2ccc([N+](=O)[O-])cc2)CC1	0.7	i	-0.446	4.0	3.9
CCCCOc1ccc(C2C(C(=O)c3ccc(C)o3)=C(O)C(=O)N2CC2CCCO2)cc1 (stereo unspecified)	.	i	-0.261	53.4*	3.0
COC(=O)c1ccc(NC(=O)C(=O)N2CCN(C(=S)Nc3ccc(OC)cc3)CC2)cc1	0.2	i	0.0936	31.2	3.7
SMILES	b-catenin transl	HSV augment	Dynein transport	Lmaj promast	MT stabilizer
CC(C)(C)c1nnc(SCC(=O)c2ccccc2)n(N)c1=O	.	i	-0.613	-4.8	4.3
CCc1c(C)nc2cc(-c3ccc(OC)c(OC)c3)nn2c1N1CCC(C)CC1	1.3	i	-0.666	11.7	1.1
COc1ccc(-c2cc(C(=O)O)c3sc(N4CCCCC4)nc3n2)cc1OC	0.2	i	-0.0153	51.8*	2.0
COCCN(Cc1cc2cc(C)ccc2n2nnnc12)C(=S)Nc1ccc(C)cc1	-2.5	i	-0.0767	56.6*	3.8
CCn1c(CCNC(=O)c2ccc(C)cc2)n[nH]c1=S	-3.6	i	0.0508	-2.7	2.2
O=[N+]([O-])c1ccccc1/C=C/C=N/Nc1ccc(S(=O)(=O)Nc2ccc(Cl)cc2)cc1[N+](=O)[O-]	9.1	i	-0.549	66.6*	2.7
Cc1ccc(Cn2c(CN3CCN(C(=O)c4ccco4)CC3)nc3c2c(=O)n(C)c(=O)n3C)cc1	.	.	4.84	78.1*	4.4
O=C1c2ccccc2OC2(C=Cc3ccccc3O2)N1Cc1ccccc1 (stereo unspecified)	48.4	.	-1.64	23.9	42.2*
CN(C)Cc1cc(C(C)(C)C)c(O)c(C(C)(C)C)c1	-5.1	i	-0.368	25.1	4.3
CCOC(=O)c1c(NC(=O)CSc2ncnc3ccccc23)sc(C(C)=O)c1C	1.8	i	-0.758	79.8*	3.4
COC(=O)c1c(NC(=O)CN2CCC3(O)CCCCC3C2c2cc(OC)ccc2OC)sc(C)c1C (stereo unspecified)	-1.6	i	-0.261	44.5	2.7
O=C(C(c1ccccc1)c1ccccc1)N1CCN(CCN2C(=O)c3cccc4cccc(c34)C2=O)CC1	-2.8	i	-0.482	-5.3	2.9
O=C(O)CCC(=O)Nc1ccccc1C(=O)N1CCN(c2ccc(Cl)cc2)CC1	-0.2	i	0.146	-4.4	1.6
CCOC(=O)c1cnc2ccc(OC)cc2c1NCCc1ccc(OC)c(OC)c1	-1.4	i	-0.204	64.5*	3.1
O=C(/C=C/c1ccc(Br)cc1)c1ccco1	-0.8	i	-1.98	89.0*	5.2
Cc1cc(Cl)ccc1OCC(=O)NCCCn1ccnc1	-1.0	i	1.52	-1.4	2.4
O=C(/C=C/c1cccc2ccccc12)c1ccncc1	1.6	i	-0.518	100.4*	6.0
CCCc1cc(-n2cnc3ccccc32)n2c(nc3ccccc32)c1C#N	-0.4	i	-0.877	8.8	1.0
CCN(c1ccc(NC(=O)COC(=O)/C=C/c2cccs2)cc1)C(C)C	-0.1	i	0.854	-4.9	3.6
COc1cccc(N2CC(O)=C(c3nc4ccccc4c(=O)[nH]3)C2=N)c1	108.7*	i	-0.126	5.6	26.5*
COc1ccccc1NC(=O)CN(c1ccc(C)cc1)S(=O)(=O)c1c(C)n[nH]c1C	3.8	i	-0.315	27.9	3.2
O=C(OCC(=O)c1c[nH]c2ccccc12)c1cc2ccccc2cc1O	.	i	-0.0807	61.8*	1.9
COCCNC(=O)/C(C#N)=C/c1ccc(OCC(=O)NC2CCCCC2)cc1	-2.9	i	0.534	7.1	2.9
CN1CCC(Oc2ccc(Sc3ccccc3)cc2)CC1	4.9	i	-0.868	100.1*	2.8
O=C(CN(C(=O)Cn1nnc(-c2cccs2)n1)c1ccc2c(c1)OCCO2)NCc1ccccc1	-0.6	i	-0.216	95.3*	2.8
O=C(/C=C\c1ccccc1)Nc1ccc(NC(=O)c2ccco2)cc1	-2.1	i	-0.475	-0.7	3.2
CC(C)c1nc(CN2CCCCC2)cc(=O)[nH]1	0.7	i	0.549	-6.5	2.2
Cc1[nH]ccc(=O)c1OC1OC(CO)C(O)C(O)C1O (stereo unspecified)	0.3	i	-1.25	-1.4	2.6
CCCCCC(=O)N/N=C/c1ccc([N+](=O)[O-])o1	-2.7	i	3.07e-05	84.8*	1.8
Cn1c(C(=O)NCCCN2CCCCCC2)cc2c(=O)n(C)c3ccccc3c21	-1.2	i	3.34	66.7*	1.5
